Source: paper PMC8662605 (Molecular Biology and Evolution, 2021)

Key:
[1] = test system: white-faced saki Tas2R16 (wild-type, 172N); assay type: cell-based, white-faced saki (Pithecia pithecia)
[2] = test system: 172K mutant of the white-faced saki Tas2R16; experiment: functional heterologous cell expression assay, calcium mobilization, mutagenesis; assay type: cell-based, white-faced saki (Pithecia pithecia); conditions: for EC50: 172K mutant of white-faced saki Tas2R16
Summary of the method: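 Saki Tas2R16 (wild-type, or the reverse 172K mutant made by site-directed mutagenesis) was expressed from HSV-tagged pcDNA5/FRT vectors, transiently transfected into HEK293 cells stably expressing chimeric Gα16-gust44. Calcium mobilisation on bitter stimulation was recorded on a fluorescence plate reader. EC50 came from nonlinear sigmoidal dose–response fits with variable slope. Cell-surface receptor expression was measured by imaging cytometry.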

human Tas2R16 = target: T1, human Tas2R16 (Homo sapiens, UniProt Q9NYV7); assay type: cell-based
T1 sequence (Q9NYV7 1-291): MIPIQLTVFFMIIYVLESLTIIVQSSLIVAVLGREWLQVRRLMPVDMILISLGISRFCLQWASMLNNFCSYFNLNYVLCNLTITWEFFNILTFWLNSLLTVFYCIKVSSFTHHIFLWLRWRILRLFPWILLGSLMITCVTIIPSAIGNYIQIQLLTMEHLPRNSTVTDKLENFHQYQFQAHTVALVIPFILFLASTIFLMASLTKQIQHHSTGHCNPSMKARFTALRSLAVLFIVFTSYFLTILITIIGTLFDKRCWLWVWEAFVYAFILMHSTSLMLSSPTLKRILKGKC

[3] = 172K saki mutant versus wild-type (172N)

EC50 [1] [µM] | EC50 (human Tas2R16) [µM] | SMILES | EC50 [2] [µM] | fold increased EC50 value compared with the wild-type [2, 3] [fold] | sensitivity compared with the wild-type [2, 3]
500 ± 40 | – | O=Cc1ccccc1O[C@@H]1O[C@H](CO)[C@@H](O)[C@H](O)[C@H]1O [helicin] | 890 ± 110 | ~2 | about 50%
510 ± 30 | 490 ± 80 | OCc1ccccc1O[C@@H]1O[C@H](CO)[C@@H](O)[C@H](O)[C@H]1O [salicin] | 1120 ± 190 | – | about 50%
